The structures appear in SMILES notation. pEC50: −log10 of the molar value. Some results are limits rather than exact numbers.

Chain of Sphingosine 1-phosphate receptor 3 (Q99500 whole entry): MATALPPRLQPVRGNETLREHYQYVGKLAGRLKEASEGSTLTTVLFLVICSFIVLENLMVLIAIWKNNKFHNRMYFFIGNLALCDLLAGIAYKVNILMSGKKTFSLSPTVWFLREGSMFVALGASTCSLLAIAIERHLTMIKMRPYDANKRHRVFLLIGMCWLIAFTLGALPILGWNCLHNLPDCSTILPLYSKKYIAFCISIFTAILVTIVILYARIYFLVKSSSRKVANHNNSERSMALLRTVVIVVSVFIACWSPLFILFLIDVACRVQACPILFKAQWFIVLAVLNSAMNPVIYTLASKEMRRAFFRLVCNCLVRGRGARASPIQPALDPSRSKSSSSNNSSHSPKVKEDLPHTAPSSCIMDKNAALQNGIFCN

Test system in one series: not listed separately
The series is described as follows: Selectivity index, ratio of EC50 for agonist activity at human S1P3 expressed in CHO cell membranes to EC50 for agonist activity at human S1P1 expressed in CHO cell membranes.
Conditions: not given
The format is cell-based.
For `CC(C)Cc1onc(-c2onc3c2CCc2cc(CN4CC(C(=O)O)C4)ccc2-3)c1C(F)(F)F`, the Ratio EC50 is over 2100.
With `O=C(O)C1CN(Cc2ccc3c(c2)CCc2c-3noc2-c2snc(-c3ccccc3)c2C(F)(F)F)C1`, the Ratio EC50 stood at 7900.
As to `O=C(O)C1CN(Cc2ccc3c(c2)CCc2nc(-c4onc(-c5ccccc5)c4C(F)(F)F)oc2-3)C1`, the Ratio EC50 was determined as 170.
For `O=C(O)C1CN(Cc2ccc3c(c2)CCc2c-3noc2-c2noc(-c3ccccc3)c2C(F)(F)F)C1`, the Ratio EC50 amounted to 4000.
Still for that read-out and setting: the result for `CC(C)Cc1ccc(-c2onc3c2CCc2cc(CN4CC(C(=O)O)C4)ccc2-3)cc1C(F)(F)F` reads 2200.
For the compound `O=C(O)C1CN(Cc2ccc3c(c2)CCc2c-3noc2-c2ccc(C3CCCCC3)c(C(F)(F)F)c2)C1`, the Ratio EC50 was determined as 2100.

Another series relates to Rattus norvegicus. Kind of series: Reduction in circulating lymphocytes count in Lewis rat blood at 1 mg/kg, po measured at 4 hrs by hematology analyzer based analysis.
Conditions: not given
On the set-up: scale not given: the % may be the effect or the level left. In kind it is functional. The procedure, abridged: (§1)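 Lewis rats were given an oral dose as a solution or suspension in PEG300, with controls receiving vehicle only. Blood was taken by retro-orbital bleeding under isoflurane at 4 and 24 h. Lymphocytes were counted on a hematology analyzer. Reduction is relative to the vehicle group, averaged over the animals in each group (n = 3−4).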
For the compound `CC(C)Cc1onc(-c2onc3c2CCc2cc(CN4CC(C(=O)O)C4)ccc2-3)c1C(F)(F)F`, the Activity worked out at 86%.
Compound `O=C(O)C1CN(Cc2ccc3c(c2)CCc2c-3noc2-c2snc(-c3ccccc3)c2C(F)(F)F)C1` had an Activity of 74%.
In turn, `O=C(O)C1CN(Cc2ccc3c(c2)CCc2nc(-c4onc(-c5ccccc5)c4C(F)(F)F)oc2-3)C1` returned an Activity of 62%.
On the same count and under the same terms, the result for `O=C(O)C1CN(Cc2ccc3c(c2)CCc2c-3noc2-c2noc(-c3ccccc3)c2C(F)(F)F)C1` reads 83%; that for `CC(C)Cc1ccc(-c2onc3c2CCc2cc(CN4CC(C(=O)O)C4)ccc2-3)cc1C(F)(F)F`, 74%.
Still for that read-out and setting: the result for `O=C(O)C1CN(Cc2ccc3c(c2)CCc2c-3noc2-c2ccc(C3CCCCC3)c(C(F)(F)F)c2)C1` reads 35%.

The next series has as its system Rattus norvegicus. The series is described as follows: Reduction in circulating lymphocytes count in Lewis rat blood at 1 mg/kg, po measured at 24 hrs by hematology analyzer based analysis. The format is functional.
Conditions: not given
On the set-up: scale not given: the % may be the effect or the level left. The procedure, abridged:
as §1
Turning to `CC(C)Cc1onc(-c2onc3c2CCc2cc(CN4CC(C(=O)O)C4)ccc2-3)c1C(F)(F)F`, the Activity is recorded as 80%.
The same measure, in the same setting: the result for `O=C(O)C1CN(Cc2ccc3c(c2)CCc2c-3noc2-c2snc(-c3ccccc3)c2C(F)(F)F)C1` reads 69%.
`O=C(O)C1CN(Cc2ccc3c(c2)CCc2nc(-c4onc(-c5ccccc5)c4C(F)(F)F)oc2-3)C1` yielded an Activity of 2%.
For `O=C(O)C1CN(Cc2ccc3c(c2)CCc2c-3noc2-c2noc(-c3ccccc3)c2C(F)(F)F)C1`, the Activity was 87%.
`CC(C)Cc1ccc(-c2onc3c2CCc2cc(CN4CC(C(=O)O)C4)ccc2-3)cc1C(F)(F)F` yielded an Activity of 76%.
The same measure, in the same setting: the result for `O=C(O)C1CN(Cc2ccc3c(c2)CCc2c-3noc2-c2ccc(C3CCCCC3)c(C(F)(F)F)c2)C1` reads 32%.

Test system in the next series: not listed separately
Kind of series: Ratio of plasma concentration in Lewis rat at 1 mg/kg, po measured at 4 hrs to plasma concentration in Lewis rat at 1 mg/kg, po measured at 24 hrs. The format is ADME, organism-based. The note with it: in vivo.
As to `CC(C)Cc1onc(-c2onc3c2CCc2cc(CN4CC(C(=O)O)C4)ccc2-3)c1C(F)(F)F`, the Ratio turned out to be 9.
The same measure, in the same setting: the result for `O=C(O)C1CN(Cc2ccc3c(c2)CCc2c-3noc2-c2snc(-c3ccccc3)c2C(F)(F)F)C1` reads 6; that for `O=C(O)C1CN(Cc2ccc3c(c2)CCc2nc(-c4onc(-c5ccccc5)c4C(F)(F)F)oc2-3)C1`, 10.
For the compound `O=C(O)C1CN(Cc2ccc3c(c2)CCc2c-3noc2-c2noc(-c3ccccc3)c2C(F)(F)F)C1`, the Ratio was found to be 4.
The same measure, in the same setting: the result for `CC(C)Cc1ccc(-c2onc3c2CCc2cc(CN4CC(C(=O)O)C4)ccc2-3)cc1C(F)(F)F` reads 2; that for `O=C(O)C1CN(Cc2ccc3c(c2)CCc2c-3noc2-c2ccc(C3CCCCC3)c(C(F)(F)F)c2)C1`, 4.

A further series concerns the target Sphingosine 1-phosphate receptor 3 (Homo sapiens, UniProt Q99500). The series is described as follows: Agonist activity at human S1P3 expressed in CHO cell membranes assessed as stimulation of [35S]-GTPgamma-S binding measured after 45 mins by liquid scintillation counting method. The arrangement: species or system Cell membrane.
Conditions: not given
With `CC(C)Cc1onc(-c2onc3c2CCc2cc(CN4CC(C(=O)O)C4)ccc2-3)c1C(F)(F)F`, the pEC50 was under 5.51.
Same read-out and setting: the result for `O=C(O)C1CN(Cc2ccc3c(c2)CCc2c-3noc2-c2snc(-c3ccccc3)c2C(F)(F)F)C1` reads 5.34; that for `O=C(O)C1CN(Cc2ccc3c(c2)CCc2nc(-c4onc(-c5ccccc5)c4C(F)(F)F)oc2-3)C1`, 6.04; that for `O=C(O)C1CN(Cc2ccc3c(c2)CCc2c-3noc2-c2noc(-c3ccccc3)c2C(F)(F)F)C1`, 5.72.
The same measure, in the same setting: the result for `CC(C)Cc1ccc(-c2onc3c2CCc2cc(CN4CC(C(=O)O)C4)ccc2-3)cc1C(F)(F)F` reads 5.55; that for `O=C(O)C1CN(Cc2ccc3c(c2)CCc2c-3noc2-c2ccc(C3CCCCC3)c(C(F)(F)F)c2)C1`, 5.68.

Test system in a further series: not listed separately
The series is described as follows: Plasma concentration in Lewis rat at 1 mg/kg, po measured at 4 hr. In kind it is ADME, organism-based. The note with it: Lewis, plasma. The method, boiled down: (§2)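 Lewis rats received a single oral 1.0 mg/kg dose as solution or suspension in PEG300. Blood was drawn retro-orbitally under isoflurane at 4 h and 24 h, within the blood lymphocyte reduction study. n = 3−4 per group, group mean reported.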
As to `CC(C)Cc1onc(-c2onc3c2CCc2cc(CN4CC(C(=O)O)C4)ccc2-3)c1C(F)(F)F`, the concentration at 4 h came out at 520 nM.
As to `O=C(O)C1CN(Cc2ccc3c(c2)CCc2c-3noc2-c2snc(-c3ccccc3)c2C(F)(F)F)C1`, the concentration at 4 h is 190 nM.
As to `O=C(O)C1CN(Cc2ccc3c(c2)CCc2nc(-c4onc(-c5ccccc5)c4C(F)(F)F)oc2-3)C1`, the concentration at 4 h was determined as 110 nM.
As for `O=C(O)C1CN(Cc2ccc3c(c2)CCc2c-3noc2-c2noc(-c3ccccc3)c2C(F)(F)F)C1`, the concentration at 4 h is 160 nM.
Same read-out and setting: the result for `CC(C)Cc1ccc(-c2onc3c2CCc2cc(CN4CC(C(=O)O)C4)ccc2-3)cc1C(F)(F)F` reads 110 nM; that for `O=C(O)C1CN(Cc2ccc3c(c2)CCc2c-3noc2-c2ccc(C3CCCCC3)c(C(F)(F)F)c2)C1`, 68 nM.

In another series the target is Sphingosine 1-phosphate receptor 1 (Homo sapiens, UniProt P21453). Kind of series: Agonist activity at human S1P1 expressed in CHO cell membranes assessed as stimulation of [35S]-GTPgamma-S binding measured after 45 mins by liquid scintillation counting method. The arrangement: species or system Cell membrane.
Chain of Sphingosine 1-phosphate receptor 1 (P21453 whole entry): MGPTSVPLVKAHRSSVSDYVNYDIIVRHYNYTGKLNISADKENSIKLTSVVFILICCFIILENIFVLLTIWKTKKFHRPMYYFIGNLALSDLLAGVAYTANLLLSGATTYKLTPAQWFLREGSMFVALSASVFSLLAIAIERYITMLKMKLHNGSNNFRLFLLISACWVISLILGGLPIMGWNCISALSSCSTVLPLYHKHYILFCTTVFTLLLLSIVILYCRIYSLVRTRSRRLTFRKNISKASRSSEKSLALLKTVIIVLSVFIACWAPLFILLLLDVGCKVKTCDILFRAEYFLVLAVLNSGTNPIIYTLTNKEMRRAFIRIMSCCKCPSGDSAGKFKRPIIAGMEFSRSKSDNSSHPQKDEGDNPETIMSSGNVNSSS
Conditions: not given
The procedure, abridged: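 S1P1/CHO cell membranes at 3 μg protein/well with 3-fold compound dilutions. [35S]GTPγS 0.2 nM final, 45 min at room temperature. Filter-plate capture, water washes, scintillation counting. EC50 taken at 50% of each compound's own Ymax.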
Regarding `CC(C)Cc1onc(-c2onc3c2CCc2cc(CN4CC(C(=O)O)C4)ccc2-3)c1C(F)(F)F`, the pEC50 is 8.82.
For `O=C(O)C1CN(Cc2ccc3c(c2)CCc2c-3noc2-c2snc(-c3ccccc3)c2C(F)(F)F)C1`, the pEC50 is 9.24.
With `O=C(O)C1CN(Cc2ccc3c(c2)CCc2nc(-c4onc(-c5ccccc5)c4C(F)(F)F)oc2-3)C1`, the pEC50 was 8.26.
Still for that read-out and setting: the result for `O=C(O)C1CN(Cc2ccc3c(c2)CCc2c-3noc2-c2noc(-c3ccccc3)c2C(F)(F)F)C1` reads 9.32; that for `CC(C)Cc1ccc(-c2onc3c2CCc2cc(CN4CC(C(=O)O)C4)ccc2-3)cc1C(F)(F)F`, 8.89; that for `O=C(O)C1CN(Cc2ccc3c(c2)CCc2c-3noc2-c2ccc(C3CCCCC3)c(C(F)(F)F)c2)C1`, 9.01.

Test system in the next series: not listed separately
The series is described as follows: Plasma concentration in Lewis rat at 1 mg/kg, po measured at 24 hrs. The note with it: Lewis, plasma. The format is ADME, organism-based. The method, boiled down:
as §2
In the case of `CC(C)Cc1onc(-c2onc3c2CCc2cc(CN4CC(C(=O)O)C4)ccc2-3)c1C(F)(F)F`, the concentration at 24 h worked out at 61 nM.
The compound `O=C(O)C1CN(Cc2ccc3c(c2)CCc2c-3noc2-c2snc(-c3ccccc3)c2C(F)(F)F)C1` had a concentration at 24 h of 32 nM.
Same read-out and setting: the result for `O=C(O)C1CN(Cc2ccc3c(c2)CCc2nc(-c4onc(-c5ccccc5)c4C(F)(F)F)oc2-3)C1` reads 11 nM.
`O=C(O)C1CN(Cc2ccc3c(c2)CCc2c-3noc2-c2noc(-c3ccccc3)c2C(F)(F)F)C1` returned a concentration at 24 h of 43 nM.
The compound `CC(C)Cc1ccc(-c2onc3c2CCc2cc(CN4CC(C(=O)O)C4)ccc2-3)cc1C(F)(F)F` returned a concentration at 24 h of 50 nM.
On the same count and under the same terms, the result for `O=C(O)C1CN(Cc2ccc3c(c2)CCc2c-3noc2-c2ccc(C3CCCCC3)c(C(F)(F)F)c2)C1` reads 17 nM.

Source of the values: ChEMBL document CHEMBL4680083, “Identification of Tricyclic Agonists of Sphingosine-1-phosphate Receptor 1 (S1P) Employing Ligand-Based Drug Design” (J Med Chem, 2016).
